Measured values published in ChEMBL document CHEMBL4428034, “Bioactive Isoprenoid-Derived Natural Products from a Dongsha Atoll Soft Coral Sinularia erecta” (J Nat Prod, 2016).

Columns and labels:
Neutrophil [1] = assay: Anti-inflammatory activity in FMLP/CB-stimulated human neutrophils assessed as inhibition of elastase release at 10 uM preincubated for 5 mins followed by FMLP/CB stimulation for 10 mins using MeO-Suc-Ala-Ala-Pro-Val-p-nitroanilide as substrate relative to control; assay type: functional
How it was run: (§1)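 Percent inhibition at 10 μM relative to control in fMLP/CB-stimulated human neutrophils. Values are mean ± SEM (n = 3), with significance tested against the control value.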

Neutrophil [2] = assay: Anti-inflammatory activity in FMLP/CB-stimulated human neutrophils assessed as inhibition of superoxide generation preincubated for 5 mins followed by cytochalasin B and FMLP stimulation for 3 mins and 10 mins respectively by ferricytochrome c reduction based assay; assay type: functional, cell-based
How it was run: (§2)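 In fMLP/CB-stimulated human neutrophils, IC50 was taken as the concentration giving 50% inhibition. Values are mean ± SEM (n = 3).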

Neutrophil [3] = assay: Anti-inflammatory activity in FMLP/CB-stimulated human neutrophils assessed as inhibition of superoxide generation at 10 uM preincubated for 5 mins followed by cytochalasin B and FMLP stimulation for 3 mins and 10 mins respectively by ferricytochrome c reduction based assay relative to control; assay type: functional; how it was run: as §1
Neutrophil [4] = assay: Anti-inflammatory activity in FMLP/CB-stimulated human neutrophils assessed as inhibition of elastase release preincubated for 5 mins followed by FMLP/CB stimulation for 10 mins using MeO-Suc-Ala-Ala-Pro-Val-p-nitroanilide as substrate; assay type: functional, cell-based; how it was run: as §2
MOLT-4 = assay: Cytotoxicity against human MOLT4 cells assessed as growth inhibition after 3 days by alamar blue assay; assay type: functional, cell-based; details: MOLT-4, 72 h
How it was run: (§3)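 Cells were seeded at 5 × 10^3 to 1 × 10^4 per well and kept in a humidified 5% CO2 incubator. After 3 days in culture, Alamar Blue was added for 4 h and absorbance read at 595 nm. IC50 is the concentration that reduced cell growth by 50%.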

K562 = assay: Cytotoxicity against human K562 cells assessed as growth inhibition after 3 days by alamar blue assay; assay type: functional, cell-based; details: K562, 72 h
CCRF-CEM = assay: Cytotoxicity against human CCRF-CEM cells assessed as growth inhibition after 3 days by alamar blue assay; assay type: functional, cell-based; details: 72 h; how it was run: as §3

## COC(=O)[C@@]1(CCl)O[C@@]2(O)C[C@H]1C[C@@H](O)[C@]13O[C@H]1[C@H](C[C@@]1(C)CC(=O)[C@H](C2)O1)OC3=O
Neutrophil [1]
  inhibition at 10 µM: 14%
Neutrophil [2]
  IC50: > 10 µM
Neutrophil [3]
  inhibition at 10 µM: 7%
Neutrophil [4]
  IC50: > 10 µM

## C=C(C(=O)OC)[C@H]1CC(=O)C[C@@H]2O[C@@H]3[C@H](C[C@](C)(O)CC2=O)OC(=O)[C@@]32O[C@@H]2C1
Neutrophil [1]
  inhibition at 10 µM: 93%
Neutrophil [2]
  IC50: 8.5 µM
Neutrophil [3]
  inhibition at 10 µM: 55%
Neutrophil [4]
  IC50: 3.8 µM

## C=C(C)[C@@H]1C[C@H]2O[C@](O)(C1)C[C@@H](OC(C)=O)C(=O)/C=C(/C)C[C@@H]1OC(=O)[C@]23O[C@@H]13
Neutrophil [1]
  inhibition at 10 µM: 113%
Neutrophil [2]
  IC50: 2.3 µM
Neutrophil [3]
  inhibition at 10 µM: 100%
Neutrophil [4]
  IC50: 0.9 µM

## C=C(C)C(CCC(C)=O)C[C@@H]1O[C@@]1(C)C/C=C/C(C)=O (stereo partly specified)
Neutrophil [1]
  inhibition at 10 µM: 17%
Neutrophil [2]
  IC50: > 10 µM
Neutrophil [3]
  inhibition at 10 µM: 13%
MOLT-4
  IC50: 9.7 µM
Neutrophil [4]
  IC50: > 10 µM
K562
  IC50: 8.6 µM

## CCCCCCCCC/C(C)=C\C(=O)NCCc1ccc(O)cc1
Neutrophil [1]
  inhibition at 10 µM: 102%
Neutrophil [2]
  IC50: > 10 µM
CCRF-CEM
  IC50: 6.3 µM
Neutrophil [3]
  inhibition at 10 µM: 48%
MOLT-4
  IC50: 9.7 µM
Neutrophil [4]
  IC50: 1 µM

## CC[C@H](Nc1ncnc2[nH]cnc12)c1nc2cccc(F)c2c(=O)n1-c1ccccc1 [IDELALISIB]
Neutrophil [1]
  inhibition at 10 µM: 100%
Neutrophil [2]
  IC50: 0.07 µM
Neutrophil [3]
  inhibition at 10 µM: 103%
Neutrophil [4]
  IC50: 0.3 µM

## C=C(C)[C@@H]1CCC2=C[C@H](C[C@@]3(C)CC(=O)[C@H](CC(=O)C1)O3)OC2=O
Neutrophil [1]
  inhibition at 10 µM: 19%
Neutrophil [2]
  IC50: > 10 µM
Neutrophil [3]
  inhibition at 10 µM: 15%
Neutrophil [4]
  IC50: > 10 µM

## C=C(C)[C@@H]1CCC(=C)[C@@H](OO)CCC(=C)[C@H]2CC[C@@](C)(O2)[C@@H](O)C1
Neutrophil [1]
  inhibition at 10 µM: 33%
Neutrophil [2]
  IC50: > 10 µM
Neutrophil [3]
  inhibition at 10 µM: 24%
Neutrophil [4]
  IC50: > 10 µM
K562
  IC50: 9.2 µM

## C=C(C)[C@H]1CC(=O)[C@@H]2[C@@H](C1)[C@H]1C(=O)O[C@H]3C[C@@]4(C)O[C@@H]2C(=O)[C@H]4[C@@H]13
Neutrophil [1]
  inhibition at 10 µM: 18%
Neutrophil [2]
  IC50: > 10 µM
Neutrophil [3]
  inhibition at 10 µM: 16%
Neutrophil [4]
  IC50: > 10 µM
